Laboratory results taken from ChEMBL document CHEMBL1155225, “Investigation of functionally liver selective glucokinase activators for the treatment of type 2 diabetes” (J Med Chem, 2009).
In brackets after ≈: the same amount, converted by molar mass. Activity calls are given as the source filed them. No cut-off for these calls is given here.

Columns and labels:
[1] = Metabolic stability in human liver microsomes assessed as half life; type: ADME, Microsome
In short: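 Compound incubated at 1 μM with human liver microsomes plus selected cofactors (NADPH, UDPGA); clearance followed at 4 time points as % test compound remaining, giving half-life.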

[2] = Permeability at 5 to 10 uM at pH 4, 6.8 and 8 by PAMPA; conditions: pH 4, 6.8, 8, 10 µM
Mus musculus [3] = assay: Reduction in glucose excursion in C57BL/6 mouse at 50 mg/kg, po in microemulsion administered 30 mins before glucose challenge measured at 4 hrs postdose by oral glucose tolerance test; type: functional, organism-based; parameters: dose 50 mg/kg; conditions: C57BL6
In short: (§1)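 C57BL6 mice grouped by matched 0-h plasma glucose; compound given by oral gavage (5 mL/kg) at 50 mg/kg (or 72 mg/kg) in microemulsion (Cremophor RH40, corn oil-monodiglyceride, propylene glycol, ethanol; diluted 2:3 with water) or in water; oral glucose 1 g/kg 30 min later. Blood sampled at 0.5, 1, 2 and 4 h post-dosing for glucose (meter) and insulin; % reduction from control.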

[4] = target: T1, Hexokinase-4 (Homo sapiens) (UniProt P35557); assay: Activation of His-tagged human recombinant liver glucokinase expressed in Escherichia coli BL21 (DE3) assessed as drug level required for half-maximal activation; type: single protein
T1 sequence (whole entry): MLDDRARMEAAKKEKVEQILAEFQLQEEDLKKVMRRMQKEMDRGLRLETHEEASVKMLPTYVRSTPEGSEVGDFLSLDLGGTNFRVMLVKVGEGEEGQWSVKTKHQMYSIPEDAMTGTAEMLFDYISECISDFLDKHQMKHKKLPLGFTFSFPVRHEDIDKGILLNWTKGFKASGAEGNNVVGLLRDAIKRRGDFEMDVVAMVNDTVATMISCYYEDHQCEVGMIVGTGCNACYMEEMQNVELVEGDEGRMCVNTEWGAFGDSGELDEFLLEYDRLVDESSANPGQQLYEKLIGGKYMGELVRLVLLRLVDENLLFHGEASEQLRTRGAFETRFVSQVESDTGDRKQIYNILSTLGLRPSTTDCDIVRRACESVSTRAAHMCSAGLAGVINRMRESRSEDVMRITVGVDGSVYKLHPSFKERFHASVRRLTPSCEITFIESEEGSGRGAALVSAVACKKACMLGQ
In short: (§2)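 Recombinant human liver GK (aa 17-466), His-tagged, expressed in E. coli BL21 Star (DE3), nickel affinity purified, tag cleaved (GPGSM left), then anion exchange and gel filtration to >95%.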

[5] = Aqueous solubility in water by HPLC analysis; type: physicochemical
[6] = target: T2, Hexokinase-4 (Rattus norvegicus) (UniProt P17712); assay: Activation of glucokinase-mediated of glucose phosphorylation in Sprague-Dawley rat hepatocytes assessed as release of [3H]H2O from [2-3H]glucose at 30 uM after 3 hrs; type: cell-based; conditions: Hepatocyte
T2 sequence (whole entry): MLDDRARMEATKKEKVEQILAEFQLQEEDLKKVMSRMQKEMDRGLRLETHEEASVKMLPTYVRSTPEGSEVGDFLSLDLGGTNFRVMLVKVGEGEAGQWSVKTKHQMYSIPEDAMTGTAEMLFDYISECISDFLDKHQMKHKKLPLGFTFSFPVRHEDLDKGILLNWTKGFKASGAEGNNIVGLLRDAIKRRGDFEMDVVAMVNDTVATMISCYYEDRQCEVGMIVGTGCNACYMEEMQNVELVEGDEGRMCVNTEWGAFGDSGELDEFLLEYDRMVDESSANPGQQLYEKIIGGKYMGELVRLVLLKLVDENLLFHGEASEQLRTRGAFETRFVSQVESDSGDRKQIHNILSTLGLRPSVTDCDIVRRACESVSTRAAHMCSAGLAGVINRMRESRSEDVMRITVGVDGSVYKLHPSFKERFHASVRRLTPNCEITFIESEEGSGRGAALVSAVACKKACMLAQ
In short: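 Hepatocytes from overnight-fasted male Sprague-Dawley rats by collagenase perfusion, cultured 16-20 h at 37 °C, 5% CO2 in serum-free DMEM with 5 mM glucose plus dexamethasone. Preincubated 3 h at 37 °C in serum-free DMEM, 5 mM glucose, with DMSO or 30 μM compound, then 30 min with [2-3H]glucose. Medium collected into 0.1 M HCl; detritiated glucose (nmol/h per 10^6 cells) as % increase over vehicle; quadruplicate, mean ± SEM, Student's t test.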

[7] = Intrinsic solubility in neutral pH by HPLC analysis; type: physicochemical
Mus musculus [8] = assay: Reduction in glucose excursion in C57BL/6 mouse at 50 mg/kg, po in water administered 30 mins before glucose challenge measured at 1 hr postdose by oral glucose tolerance test; type: functional, C57BL6; parameters: scale not given: the % may be the effect or the level left; in short: as §1
Mus musculus [9] = assay: Reduction in glucose excursion in C57BL/6 mouse at 50 mg/kg, po in water administered 30 mins before glucose challenge measured at 2 hrs postdose by oral glucose tolerance test; type: functional, C57BL6; parameters: scale not given: the % may be the effect or the level left; in short: as §1
[10] = Aqueous solubility by HPLC analysis; type: physicochemical; conditions: buffer
Mus musculus [11] = assay: Reduction in glucose excursion in C57BL/6 mouse at 50 mg/kg, po in microemulsion administered 30 mins before glucose challenge measured at 0.5 hrs postdose by oral glucose tolerance test; type: functional, C57BL6; parameters: scale not given: the % may be the effect or the level left; in short: as §1
Mus musculus [12] = assay: Reduction in glucose excursion in C57BL/6 mouse at 72 mg/kg, po in microemulsion administered 30 mins before glucose challenge measured up to 6 hrs postdose by oral glucose tolerance test; type: functional, organism-based; parameters: dose 72 mg/kg; conditions: C57BL6
Mus musculus [13] = assay: Increase in basal insulin release from beta cells in po dosed C57BL/6 mouse; type: functional, organism-based; conditions: C57BL6
Mus musculus [14] = assay: Increase in insulin release from beta cells in po dosed C57BL/6 mouse after glucose challenge; type: functional, organism-based; conditions: C57BL6
[15] = target: T1, Hexokinase-4 (Homo sapiens); assay: Activation of His-tagged human recombinant liver glucokinase expressed in Escherichia coli BL21 (DE3) assessed as drug level required for half-maximal activation for sigmoid activation curve; in short: as §2

| half-life [1] [min] | logPm [2] | Activity [4] [nM] | Activity [6] [%] | Compound | other results |
| --- | --- | --- | --- | --- | --- |
| 4.8 | -4.1 |  |  | CCC(=O)NS(=O)(=O)c1ccc(C(CC2CCCC2)C(=O)Nc2nc3ccc(OC)nc3s2)cc1 (stereo not drawn) |  |
| 2.2 | -4.4 |  |  | CCCC(=O)NS(=O)(=O)c1ccc(C(CC2CCCC2)C(=O)Nc2nc3ccc(OC)nc3s2)cc1 (stereo not drawn) [listing 2 of 2 here] |  |
| 13.1 | -4.5 | 305 |  | COc1ccc2nc(NC(=O)C(CC3CCCC3)c3ccc(S(=O)(=O)NC4CCOCC4)cc3)sc2n1 (stereo not drawn) |  |
| 15.7 | -5 | 61 | 85 | COCCNS(=O)(=O)c1ccc(C(CC2CCCC2)C(=O)Nc2nc3ccc(OC)nc3s2)cc1 (stereo not drawn) | Activity (Mus musculus [3]): inactive |
| 6.2 | -5.2 | 66 | 230 | COc1ccc2nc(NC(=O)C(CC3CCCC3)c3ccc(S(=O)(=O)N4CCCCC4)cc3)sc2n1 (stereo not drawn) |  |
| 4.8 | -7 | 302 | 78 | COc1ccc2nc(NC(=O)C(CC3CCCC3)c3ccc(S(=O)(=O)NC4CCCCC4)cc3)sc2n1 (stereo not drawn) |  |
| 22.6 | -4.3 | 2810 |  | COc1ccc2nc(NC(=O)C(CC3CCCC3)c3ccc(S(=O)(=O)NCCC(=O)O)cc3)sc2n1 (stereo not drawn) | solubility [7]: > 570 µg/mL; Activity (Mus musculus [3]): inactive |
|  |  | 153 | 281 | COc1ccc2nc(NC(=O)C(CC3CCCC3)c3ccc(S(=O)(=O)N4CCOCC4)cc3)sc2n1 (stereo not drawn) |  |
| 27.2 | -4.4 | 1860 |  | COc1ccc2nc(NC(=O)C(CC3CCCC3)c3ccc(S(=O)(=O)NCC(=O)O)cc3)sc2n1 (stereo not drawn) | solubility [7]: > 570 µg/mL; Activity (Mus musculus [8]): 26%; Activity (Mus musculus [9]): 20% |
| 23.1 | -4.4 | 897 |  | COc1ccc2nc(NC(=O)C(CC3CCCC3)c3ccc(S(N)(=O)=O)cc3)sc2n1 (stereo not drawn) | solubility [10]: < 2 µg/mL; Activity (Mus musculus [11]): 22% |
| 19.5 | -5.2 | 266 |  | COc1ccc2nc(NC(=O)C(CC3CCCC3)c3ccc(S(=O)(=O)NC4CC4)cc3)sc2n1 (stereo not drawn) |  |
| 10 | -4.4 | 147 |  | COc1ccc2nc(NC(=O)C(CC3CCCC3)c3ccc(S(=O)(=O)N(C)CCO)cc3)sc2n1 (stereo not drawn) |  |
| 5.8 | -5.9 | 42 | 345 | CCN(CC)S(=O)(=O)c1ccc(C(CC2CCCC2)C(=O)Nc2nc3ccc(OC)nc3s2)cc1 (stereo not drawn) |  |
| 9 | -4.8 | 117 |  | COc1ccc2nc(NC(=O)C(CC3CCCC3)c3ccc(S(=O)(=O)NCCN(C)C)cc3)sc2n1 (stereo not drawn) |  |
| 25.3 | -5.1 | 1450 |  | COc1ccc2nc(NC(=O)C(CC3CCCC3)c3ccc(S(=O)(=O)NCc4cccs4)cc3)sc2n1 (stereo not drawn) |  |
| 17.8 | -3.3 | 295 | 221 | COc1ccc2nc(NC(=O)C(CC3CCCC3)c3ccc(S(=O)(=O)N(C)C)cc3)sc2n1 (stereo not drawn) |  |

The next lines start with the compound.

| Compound | half-life [1] [min] | logPm [2] | Activity [4] [nM] | Activity [6] [%] | other results |
| --- | --- | --- | --- | --- | --- |
| CCCC(=O)NS(=O)(=O)c1ccc(C(CC2CCCC2)C(=O)Nc2nc3ccc(OC)nc3s2)cc1 (stereo not drawn) [listing 1 of 2 here] |  |  |  |  | Activity (Mus musculus [3]): inactive |
| CCCCN(CCCC)S(=O)(=O)c1ccc(C(CC2CCCC2)C(=O)Nc2nc3ccc(OC)nc3s2)cc1 (stereo not drawn) |  |  | 181 |  |  |
| CCCC(=O)[N-]S(=O)(=O)c1ccc(C(CC2CCCC2)C(=O)Nc2nc3ccc(OC)nc3s2)cc1.[Na+] (stereo not drawn) |  |  |  |  | solubility [5]: 26 µg/mL |
| COc1ccc2nc(NC(=O)C(CC3CCCC3)c3ccc(S(=O)(=O)Nc4ccccc4)cc3)sc2n1 (stereo not drawn) |  | -3.8 | 583 |  |  |
| COc1ccc2nc(NC(=O)C(CC3CCCC3)c3ccc(S(=O)(=O)N(C)Cc4nccn4C)cc3)sc2n1 (stereo not drawn) | < 1.5 | -4.1 | 66 |  |  |
| COc1ccc2nc(NC(=O)C(CC3CCCC3)c3ccc(S(=O)(=O)Nc4cccnc4)cc3)sc2n1 (stereo not drawn) |  |  | 323 | 219 |  |
| COc1ccc2nc(NC(=O)C(CC3CCCC3)c3ccc(S(=O)(=O)NCc4cccnc4)cc3)sc2n1 (stereo not drawn) | < 1.5 | -4.6 | 377 | 281 | Activity (Mus musculus [3]): inactive |
| O=C(Nc1nc2cccnc2s1)c1ccccc1 |  |  | 489 | 411 |  |
| COc1ccc2nc(NC(=O)C(CC3CCCC3)c3ccc(S(=O)(=O)NCc4ccccc4)cc3)sc2n1 (stereo not drawn) |  |  | 726 | 32 |  |
| CCCN(CCC)S(=O)(=O)c1ccc(C(CC2CCCC2)C(=O)Nc2nc3ccc(OC)nc3s2)cc1 (stereo not drawn) |  |  | 35 |  |  |
| COc1ccc2nc(NC(=O)C(CC3CCCC3)c3ccc(S(=O)(=O)N4CCN(C)CC4)cc3)sc2n1 (stereo not drawn) | 9.1 | -3.9 | 39 | 498 | solubility [10]: 50 µg/mL (≈ 92 µM); Activity (Mus musculus [12]): Active; Activity (Mus musculus [13]): inactive; Activity (Mus musculus [14]): inactive; Activity [15]: 11 mM |
| COc1ccc2nc(NC(=O)C(CC3CCCC3)c3ccc(S(=O)(=O)NCc4ccco4)cc3)sc2n1 (stereo not drawn) | 290 | -4.9 | 892 | 14 | Activity (Mus musculus [3]): inactive |
| COc1ccc2nc(NC(=O)C(CC3CCCC3)c3ccc(S(=O)(=O)N(C)Cc4ccco4)cc3)sc2n1 (stereo not drawn) | 5.1 | -5.1 | 109 | 67 |  |
| COc1ccc2nc(NC(=O)C(CC3CCCC3)c3ccc(S(=O)(=O)NCc4ccncc4)cc3)sc2n1 (stereo not drawn) | < 1.5 | -4.3 | 207 |  | solubility [10]: 10 µg/mL (≈ 18.1 µM) |
| COc1ccc2nc(NC(=O)C(CC3CCCC3)c3ccc(S(=O)(=O)N(C)Cc4ccccc4)cc3)sc2n1 (stereo not drawn) | 26.2 | -5.4 | 263 |  | Activity (Mus musculus [3]): inactive |
| CCC(=O)[N-]S(=O)(=O)c1ccc(C(CC2CCCC2)C(=O)Nc2nc3ccc(OC)nc3s2)cc1.[Na+] (stereo not drawn) |  |  |  |  | solubility [5]: 11 µg/mL |
| COc1ccc2nc(NC(=O)C(CC3CCCC3)c3ccc(S(=O)(=O)N(C(C)C)C(C)C)cc3)sc2n1 (stereo not drawn) |  |  | 73 |  |  |
| COc1ccc2nc(NC(=O)C(CC3CCCC3)c3ccc(S(=O)(=O)NCc4ccccn4)cc3)sc2n1 (stereo not drawn) |  |  | 180 |  | solubility [10]: 10 µg/mL (≈ 18.1 µM) |
